“And” between values parts separate entries of the source, which are not always exact repeats. Identical values can stand only once.

We go through three compounds from PMC12799544 (Molecular Pharmacology, 2025).

Data set [1] deals with RyR2 (Mus musculus, UniProt E9Q401). Put plainly: Ca spark assay in permeabilized ventricular cardiomyocytes. Type of data set: cell-based, C57BL/6J mice. The note with it: for Concentration dependence of Ca spark frequency: increasing concentrations. Put shortly:
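Mouse ventricular myocytes (C57BL/6J, 12–18 weeks, both sexes) attached 10 min on laminin at room temperature, saponin-permeabilized (40 μg/mL, 40 s), then bathed 15 min in pH 7.2 internal solution (5 mM MgATP, 0.5 mM EGTA, 0.12 mM CaCl2, Fluo-4) with 0.1% DMSO or test compound. Confocal x-t sparks in brick-shaped cells; caffeine used as reference activator. Hierarchical mixed-effects statistics; 4-parameter concentration-response fit.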

Data set [2] addresses T1, RyR2 (Sus scrofa, UniProt A0A5G2R1W3). Put plainly: [3H]-ryanodine ligand binding assay, cardiac SR membrane. Set-up: species or system porcine. Put shortly: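 Porcine cardiac SR (3 mg/mL) was incubated 3 h at 37 °C with 7.5 nM [3H]-ryanodine and compound in 20 mM PIPES pH 7.0, 150 mM KCl, 5 mM ATP, 0.1 μM calmodulin and 0.1 μM free Ca (1 mM EGTA). Nonspecific binding used 15 μM cold ryanodine; maximal binding used 5 mM AMP-PNP plus 20 mM caffeine. Bound label was counted by filtration and scintillation, normalized to vehicle; 4-parameter fit.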

Data set [3] in a line: Parallel artificial membrane permeability assay. In kind it is in vitro ADME. Put shortly: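 Donor compound at 500 μM in PBS pH 7.4 with TPGS, across hydrophobic membranes pretreated with 1% lecithin in n-dodecane, into PBS acceptor. Incubated 14–18 h at room temperature in a humidified chamber. Donor and acceptor were quantified by LC-MS; Papp, percent recovery and percent diffusion came from ratio formulas.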

Data set [4] addresses T2, RyR1 (Sus scrofa, UniProt P16960). Kind of data set: [3H]-ryanodine ligand binding assay, skeletal SR membrane. Details: species or system porcine. The method in brief: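 Porcine skeletal SR (1 mg/mL) was incubated 3 h at 37 °C with 10 nM [3H]-ryanodine and compound in 20 mM PIPES pH 7.0, 150 mM KCl, 5 mM ATP, 0.1 μM calmodulin and 0.1 μM free Ca (1 mM EGTA). Nonspecific binding used 15 μM cold ryanodine; maximal binding used 5 mM AMP-PNP plus 20 mM caffeine. Bound label was counted by filtration and scintillation, normalized to vehicle; 4-parameter fit.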

The target of data set [5] is T1, RyR2. Kind of data set: RyR2 single-channel recording in artificial lipid bilayers. In kind it is biochemical, porcine. Put shortly:
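Porcine cardiac SR vesicles were fused into PE:PS:PC (5:3:2) bilayers with symmetric 250 mM Cs+ and TES pH 7.4. The cis side held 0.1 μM free Ca (CaCl2/BAPTA) plus 2 mM ATP, at 23 ± 2 °C and +40 mV. Compound (0.01–10 or 1–100 μM) was added cis with DMSO <0.1%. Po came from 30–60 s at a 50% threshold, relative to vehicle on the same channel. Dwell times were fitted with 2 exponentials; 4-parameter fit.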

Data set [6] concerns the target T2, RyR1. Put plainly: RyR1 single-channel recording in artificial lipid bilayers. Type of data set: biochemical, porcine. Put shortly: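 Porcine longissimus dorsi SR vesicles were fused into PE:PS:PC (5:3:2) bilayers with symmetric 250 mM Cs+ and TES pH 7.4. The cis side held 0.1 μM free Ca (CaCl2/BAPTA) plus 2 mM ATP, at 23 ± 2 °C. Compound was added cis by aliquot or local perfusion, DMSO <0.1%. Po came from 30–60 s recordings, 50% amplitude threshold, 1 kHz filter. Nonlinear 4-parameter concentration-response fit.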

Data set [7] is described as follows: Caco-2 bidirectional permeability assay. Type of data set: in vitro ADME, human. The note with it: human, Caco-2, pH 7.4. The method in brief:
(§1)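 Caco-2 monolayers (passages 55–65) grown 21 days on 0.4 μm Transwell inserts and used only above 1000 Ω·cm2 TEER. Compound at 10 μM in HBSS (<1% DMSO) was dosed apically or basally. Samples at 0 and 2 h were analyzed by LC-MS for Papp, efflux ratio and recovery. Integrity was checked afterwards by lucifer yellow flux (≤0.5%).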
(Caco-2 monolayers are a common model of the intestinal barrier.)

Data set [8] deals with Caco-2 cell monolayer. Put plainly: Caco-2 bidirectional permeability assay. In kind it is in vitro ADME, human. To be noted: recovery. The method in brief: as §1
In data set [9] the test system is RyR2. The note with it: cited from earlier work.

T2 sequence (P16960 whole entry): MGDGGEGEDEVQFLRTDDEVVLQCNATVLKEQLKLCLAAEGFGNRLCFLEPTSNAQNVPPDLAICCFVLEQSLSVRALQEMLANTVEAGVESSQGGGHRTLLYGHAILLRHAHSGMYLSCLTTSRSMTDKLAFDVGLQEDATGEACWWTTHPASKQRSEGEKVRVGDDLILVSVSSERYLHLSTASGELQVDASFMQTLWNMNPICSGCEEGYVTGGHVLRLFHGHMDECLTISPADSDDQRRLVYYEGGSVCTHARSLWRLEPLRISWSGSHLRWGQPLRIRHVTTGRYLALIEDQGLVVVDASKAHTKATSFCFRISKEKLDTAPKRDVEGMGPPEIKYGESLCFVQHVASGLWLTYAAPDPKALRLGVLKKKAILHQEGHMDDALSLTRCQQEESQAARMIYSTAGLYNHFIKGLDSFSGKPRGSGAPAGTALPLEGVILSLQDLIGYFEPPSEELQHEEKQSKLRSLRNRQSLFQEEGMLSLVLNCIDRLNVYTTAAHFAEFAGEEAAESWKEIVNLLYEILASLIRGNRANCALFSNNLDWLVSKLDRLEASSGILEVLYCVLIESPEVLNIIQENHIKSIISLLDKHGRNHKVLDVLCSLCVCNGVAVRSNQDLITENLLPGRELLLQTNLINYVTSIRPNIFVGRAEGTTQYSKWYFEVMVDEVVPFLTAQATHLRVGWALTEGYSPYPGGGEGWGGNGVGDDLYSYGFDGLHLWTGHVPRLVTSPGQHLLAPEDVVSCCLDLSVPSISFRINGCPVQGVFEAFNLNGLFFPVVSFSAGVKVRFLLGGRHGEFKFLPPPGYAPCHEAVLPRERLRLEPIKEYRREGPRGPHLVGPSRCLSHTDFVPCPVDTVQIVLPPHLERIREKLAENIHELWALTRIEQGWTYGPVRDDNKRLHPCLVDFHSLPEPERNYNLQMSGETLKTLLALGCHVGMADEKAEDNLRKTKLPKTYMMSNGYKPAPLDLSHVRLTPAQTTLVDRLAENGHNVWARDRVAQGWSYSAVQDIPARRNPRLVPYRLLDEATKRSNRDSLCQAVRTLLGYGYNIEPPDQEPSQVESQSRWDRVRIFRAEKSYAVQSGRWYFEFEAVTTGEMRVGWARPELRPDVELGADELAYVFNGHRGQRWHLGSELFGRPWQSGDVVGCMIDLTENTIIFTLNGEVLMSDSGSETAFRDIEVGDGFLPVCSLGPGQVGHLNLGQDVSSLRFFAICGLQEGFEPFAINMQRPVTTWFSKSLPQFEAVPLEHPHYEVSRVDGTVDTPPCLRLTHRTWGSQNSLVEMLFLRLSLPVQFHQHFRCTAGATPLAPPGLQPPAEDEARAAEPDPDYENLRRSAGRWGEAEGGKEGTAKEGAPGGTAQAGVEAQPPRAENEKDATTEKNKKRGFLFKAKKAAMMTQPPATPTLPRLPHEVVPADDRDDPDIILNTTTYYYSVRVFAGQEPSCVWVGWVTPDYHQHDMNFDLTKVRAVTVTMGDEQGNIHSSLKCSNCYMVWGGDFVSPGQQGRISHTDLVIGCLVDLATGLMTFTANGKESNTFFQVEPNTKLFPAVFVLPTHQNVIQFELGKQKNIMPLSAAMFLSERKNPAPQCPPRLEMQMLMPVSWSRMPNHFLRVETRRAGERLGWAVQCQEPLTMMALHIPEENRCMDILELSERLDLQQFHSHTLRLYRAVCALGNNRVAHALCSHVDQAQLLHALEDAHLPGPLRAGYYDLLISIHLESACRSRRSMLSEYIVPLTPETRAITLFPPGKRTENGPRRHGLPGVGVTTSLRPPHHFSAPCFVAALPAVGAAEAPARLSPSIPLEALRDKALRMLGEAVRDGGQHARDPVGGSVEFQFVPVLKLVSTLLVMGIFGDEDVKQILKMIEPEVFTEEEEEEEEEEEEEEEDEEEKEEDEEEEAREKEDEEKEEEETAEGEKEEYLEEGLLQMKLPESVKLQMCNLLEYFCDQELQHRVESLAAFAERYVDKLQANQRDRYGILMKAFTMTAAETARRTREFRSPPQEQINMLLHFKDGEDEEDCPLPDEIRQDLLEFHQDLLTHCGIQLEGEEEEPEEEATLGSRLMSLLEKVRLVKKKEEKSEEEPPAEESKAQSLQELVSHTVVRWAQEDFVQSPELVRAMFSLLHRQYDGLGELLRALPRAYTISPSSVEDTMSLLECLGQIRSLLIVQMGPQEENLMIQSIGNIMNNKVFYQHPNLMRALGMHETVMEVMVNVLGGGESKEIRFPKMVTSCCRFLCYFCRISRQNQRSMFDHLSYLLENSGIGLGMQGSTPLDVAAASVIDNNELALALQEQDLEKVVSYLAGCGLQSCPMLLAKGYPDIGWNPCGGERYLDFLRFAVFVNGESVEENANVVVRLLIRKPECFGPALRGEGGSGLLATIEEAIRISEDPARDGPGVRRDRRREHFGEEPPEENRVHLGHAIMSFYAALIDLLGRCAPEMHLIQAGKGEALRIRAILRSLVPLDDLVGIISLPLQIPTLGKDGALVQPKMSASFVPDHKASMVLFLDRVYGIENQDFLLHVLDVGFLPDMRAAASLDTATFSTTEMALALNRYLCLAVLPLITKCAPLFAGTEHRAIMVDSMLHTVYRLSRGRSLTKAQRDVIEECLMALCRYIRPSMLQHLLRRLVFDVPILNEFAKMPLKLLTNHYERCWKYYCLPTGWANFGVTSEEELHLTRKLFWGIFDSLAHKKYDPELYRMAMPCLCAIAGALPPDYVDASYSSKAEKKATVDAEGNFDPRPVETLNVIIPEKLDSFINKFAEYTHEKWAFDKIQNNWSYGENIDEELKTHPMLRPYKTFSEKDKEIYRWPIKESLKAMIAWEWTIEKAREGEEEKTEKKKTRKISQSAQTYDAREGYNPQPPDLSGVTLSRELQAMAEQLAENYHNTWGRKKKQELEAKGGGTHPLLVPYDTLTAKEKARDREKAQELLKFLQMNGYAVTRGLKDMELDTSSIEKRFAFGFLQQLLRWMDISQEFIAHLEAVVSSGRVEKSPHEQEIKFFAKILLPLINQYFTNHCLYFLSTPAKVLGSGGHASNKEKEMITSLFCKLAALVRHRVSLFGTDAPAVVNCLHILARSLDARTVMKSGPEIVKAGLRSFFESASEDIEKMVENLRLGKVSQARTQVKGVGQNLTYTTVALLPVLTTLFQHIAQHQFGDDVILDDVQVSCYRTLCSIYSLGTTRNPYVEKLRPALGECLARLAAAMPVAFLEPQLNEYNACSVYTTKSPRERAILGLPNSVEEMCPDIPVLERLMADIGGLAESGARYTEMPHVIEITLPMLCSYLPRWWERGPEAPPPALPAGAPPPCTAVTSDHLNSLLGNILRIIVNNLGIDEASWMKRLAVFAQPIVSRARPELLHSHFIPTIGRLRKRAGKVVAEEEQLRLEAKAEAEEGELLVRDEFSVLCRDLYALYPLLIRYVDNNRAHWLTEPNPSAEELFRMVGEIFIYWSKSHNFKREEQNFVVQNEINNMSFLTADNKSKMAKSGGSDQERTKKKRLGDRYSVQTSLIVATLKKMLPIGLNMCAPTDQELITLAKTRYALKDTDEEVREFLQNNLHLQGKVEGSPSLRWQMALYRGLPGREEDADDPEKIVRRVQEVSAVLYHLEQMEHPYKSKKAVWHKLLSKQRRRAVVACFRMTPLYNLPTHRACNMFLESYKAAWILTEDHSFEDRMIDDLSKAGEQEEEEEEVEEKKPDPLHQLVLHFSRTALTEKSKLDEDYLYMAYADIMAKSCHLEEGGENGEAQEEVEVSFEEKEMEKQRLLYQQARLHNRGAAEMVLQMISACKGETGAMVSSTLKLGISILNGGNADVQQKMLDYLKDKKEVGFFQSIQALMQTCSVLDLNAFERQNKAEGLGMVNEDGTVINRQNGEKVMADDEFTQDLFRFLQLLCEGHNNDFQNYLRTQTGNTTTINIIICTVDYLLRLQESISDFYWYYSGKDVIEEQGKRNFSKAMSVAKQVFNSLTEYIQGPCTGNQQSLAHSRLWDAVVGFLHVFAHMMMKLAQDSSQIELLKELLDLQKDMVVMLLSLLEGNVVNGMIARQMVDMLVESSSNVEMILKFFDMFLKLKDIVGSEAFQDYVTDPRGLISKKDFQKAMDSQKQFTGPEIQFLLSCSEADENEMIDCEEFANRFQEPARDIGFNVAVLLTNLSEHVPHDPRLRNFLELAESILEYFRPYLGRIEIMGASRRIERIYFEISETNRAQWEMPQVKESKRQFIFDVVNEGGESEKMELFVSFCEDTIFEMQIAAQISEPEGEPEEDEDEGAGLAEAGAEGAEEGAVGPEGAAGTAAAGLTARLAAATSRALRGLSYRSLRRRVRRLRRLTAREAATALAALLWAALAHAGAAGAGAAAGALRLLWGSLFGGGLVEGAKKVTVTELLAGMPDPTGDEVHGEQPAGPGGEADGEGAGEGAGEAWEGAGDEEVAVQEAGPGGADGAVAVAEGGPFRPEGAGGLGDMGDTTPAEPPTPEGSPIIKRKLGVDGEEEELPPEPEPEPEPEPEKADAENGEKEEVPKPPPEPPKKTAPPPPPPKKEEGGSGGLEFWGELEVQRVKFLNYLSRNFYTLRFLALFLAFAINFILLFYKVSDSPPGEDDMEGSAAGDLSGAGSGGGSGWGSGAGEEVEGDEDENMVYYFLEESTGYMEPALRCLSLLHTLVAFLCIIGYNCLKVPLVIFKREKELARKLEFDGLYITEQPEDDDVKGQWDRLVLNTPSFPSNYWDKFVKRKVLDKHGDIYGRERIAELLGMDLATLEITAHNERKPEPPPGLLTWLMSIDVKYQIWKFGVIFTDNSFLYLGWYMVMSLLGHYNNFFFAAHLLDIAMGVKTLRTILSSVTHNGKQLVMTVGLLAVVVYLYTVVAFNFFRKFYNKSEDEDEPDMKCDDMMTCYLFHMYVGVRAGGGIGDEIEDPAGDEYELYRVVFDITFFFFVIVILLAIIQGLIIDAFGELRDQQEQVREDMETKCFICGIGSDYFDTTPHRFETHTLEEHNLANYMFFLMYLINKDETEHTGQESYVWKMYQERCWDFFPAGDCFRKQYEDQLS

Take `Cn1c(=O)c2c(ncn2C)n(C)c1=O` [caffeine, reference compound]: the “Ca spark duration with caffeine” value in data set [1] (1 mM caffeine) is on record as “many long-lasting sparks”. In addition, in data set [1], the “Concentration dependence of Ca spark frequency” value was “dose-dependent response”.
With `CCCCC[C@@H]1OC(=O)[C@@H](C)N(C)C(=O)[C@H](CCCCC)OC(=O)[C@@H](C)N(C)C(=O)[C@H](CC(=O)O)OC(=O)[C@@H](C)N(C)C(=O)[C@H](CCCCC)OC(=O)[C@@H](C)N(C)C1=O` [activert, 2-((2S,5R,8S,11R,14S,17R,20S,23R)-4,5,10,11,16,17,22,23-Octamethyl-3,6,9,12,15,18,21,24-octaoxo-8,14,20-tripentyl-1,7,13,19-tetraoxa-4,10,16,22-tetraazacyclotetracosan-2-yl)acetic acid], in data set [2], the half-maximal effective concentration (EC50) is approximately 46 µM. Besides, the Emax in [2] (read-out: Emax, increase of [3H]-ryanodine binding to RyR2 normalized to vehicle) was approximately 29%. In addition, in data set [3] (PAMPA), the “% Diffusion” value stood at 7%. Moreover, the “%R” value in data set [3] (PAMPA recovery) is reported as 92%. Further, in [3] (PAMPA, pH 7.4, Permeability (experimental permeability rate)), the apparent permeability (Papp) at 500 µM was less than 20 nm/s. Further, in [1] (25 μM), the “Average duration of the Ca spark” value was “modestly increased”, the “Overall RyR2-mediated SR Ca leak” value is “elevated”, the “Reduction of SR Ca load (amplitude of caffeine-induced Ca transient)” value is recorded as approximately 10% and the “Size (amplitude or width) of the average Ca spark” value is “without changes”. Also, the “Ca spark frequency versus vehicle” value in data set [1] (25 μM, 15 min, permeabilized cardiomyocytes) is “increase”. In data set [1] (100 μM activert), the “Distribution of Ca spark duration compared with DMSO control” value is reported as “prolonged”. The “Concentration dependence of Ca spark frequency” value in data set [1] is recorded as “dose-dependent increase”. Also, in [4], the EC50 was approximately 9 µM. The Emax in data set [4] (read-out: Emax, increase of [3H]-ryanodine binding to RyR1 normalized to vehicle) is approximately 17%. Besides, the IC50 in data set [5] was approximately 32.2 µM. In addition, in data set [5] (EC50, activation of RyR2 single-channel Po, pCa 7, 2 mM ATP, +40 mV, 95% CI 1.4–63.1 μM), the EC50 was ~30 µM and ~32.2 µM. Also, in data set [5] (activert ≥50 μM versus vehicle), the Mean closed duration result is “decreased” and the Mean open duration entry is “without altering”. For the same compound, the “Potency on RyR2 compared with ent-verticilide (fold less potent)” value in data set [5] (compared with ent-verticilide) was approximately 100 fold. Further, in data set [5] (read-out: Emax, partial activation of RyR2 single-channel Po), the Emax is approximately 34%. Besides, the EC50 in [6] is approximately 10.5 µM. The maximum response (Emax) in data set [6] (read-out: Emax, increase of RyR1 single-channel Po) was approximately 14.4%. In [7], the apical-to-basolateral permeability (Papp A→B) at 2 h, 10 µM is 4 nm/s; the Papp B→A at 2 h, 10 µM turned out to be 11 nm/s; the Papp at 2 h, 10 µM was less than 10 nm/s; the efflux ratio at 2 h, 10 µM amounted to 2.73. In addition, the “%R (A-B)” value in [8] (apical-to-basal) was 101%. In data set [8] (basal-to-apical), the “%R (B-A)” value stood at 80%.
`O=C1CN(/N=C/c2ccc(-c3ccc([N+](=O)[O-])cc3)o2)C(O)=N1` [dantrolene]: the “Maximal inhibition of RyR2” value in data set [9] is approximately 50%.

In general, EC50 refers to the concentration at which the effect is half-maximal. The low end stands for higher potency in that assay, the high end for lower potency in that assay. Usually Emax stands for the size of the effect at its maximum, as opposed to the concentration needed. As usually defined, the Papp is the rate of passage across a membrane or cell layer, normalised by area and donor concentration. As a reminder, the IC50 is the point on the concentration scale where inhibition reaches its midpoint. Lower therefore signals higher potency. The Papp A→B is how fast a substance crosses the layer from the apical side. A low value points to slow passage. The Papp B→A is how fast a substance crosses the layer from the basolateral side. In general, efflux ratio refers to a quotient of directional permeabilities that is used to spot active efflux.
